Drawing on ChEMBL document CHEMBL3227926, “2-Mercaptoacetamidines as gastric antisecretory agents” (J Med Chem, 1979), this text covers inhibition in vivo and Activity for 15 compounds.

For series [1], the system named is Canis familiaris. Put plainly: Inhibition of gastrin tetrapeptide-induced gastric secretion in beagle dog at 4 mg/kg administered directly into stomach via gastric cannula measured after 2 hrs of stimulation. The series is classed as functional. Conditions: Canis lupus familiaris. In a few lines: (§1)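 Conscious female beagles (5-9 kg) with chronic gastric fistula. Dose in 50 mL 1% methylcellulose was put into the stomach via the cannula 1 h before gastrin tetrapeptide 64 µg/kg sc (from 640 µg/mL in 30% Me2SO); controls got vehicle. Juice was collected for 2 h. Volume was measured, titratable acid obtained by titration to pH 7 with 0.01 N NaOH, and total acid taken as volume × concentration.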

In series [2] the test system is Canis familiaris. Put plainly: Inhibition of gastrin tetrapeptide-induced gastric secretion in beagle dog at 8 mg/kg administered directly into stomach via gastric cannula measured after 2 hrs of stimulation. The series is classed as functional. Conditions: Canis lupus familiaris. In outline: as §1
Series [3] relates to Canis familiaris. Put plainly: Inhibition of gastrin tetrapeptide-induced gastric secretion in beagle dog at 16 mg/kg administered directly into stomach via gastric cannula measured after 2 hrs of stimulation. Conditions: Canis lupus familiaris. Type of series: functional. In outline:
as §1

In series [4] the test system is Canis familiaris. Description: Toxicity in beagle dog assessed as emesis administered directly into stomach via gastric cannula. Conditions: in vivo, other. Type of series: organism-based, Canis lupus familiaris.
In series [5] the test system is Canis familiaris. Put plainly: Toxicity in beagle dog assessed as tachycardia administered directly into stomach via gastric cannula. The series is classed as organism-based, Canis lupus familiaris. Conditions: in vivo, other.
Series [6] has as its system Canis familiaris. Put plainly: Toxicity in beagle dog assessed as gastric bleeding administered directly into stomach via gastric cannula. The series is classed as organism-based, Canis lupus familiaris. The settings on record: in vivo, other.
Series [7] concerns Canis familiaris. Description: Inhibition of gastrin tetrapeptide-induced gastric secretion in beagle dog at 2 mg/kg administered directly into stomach via gastric cannula measured after 2 hrs of stimulation. The series is classed as functional. The settings on record: Canis lupus familiaris. In a few lines:
as §1

Series [8] relates to Canis familiaris. Put plainly: Inhibition of gastrin tetrapeptide-induced gastric secretion in beagle dog at 32 mg/kg administered directly into stomach via gastric cannula measured after 2 hrs of stimulation. Type of series: functional. The settings on record: Canis lupus familiaris. In a few lines: as §1

A word on the inhibition in vivo: it is the drop in the measured response relative to a control, in per cent.

For the compound `Cl.N=C(CS)NCCC12CC3CC(CC(C3)C1)C2`, the inhibition in vivo at 4 mg/kg in the series with Canis familiaris [1] came out at 0%. 8 mg/kg produced 61% inhibition in vivo with Canis familiaris [2]. In the series with Canis familiaris [3], this compound registered an inhibition in vivo at 16 mg/kg of 100%. For the same compound, the Activity entry in the series with Canis familiaris [4], with Canis familiaris [5] and with Canis familiaris [6] was “Toxic” throughout.
In the case of `Cl.N=C(CS)NCCCC12CC3CC(CC(C3)C1)C2`, the inhibition in vivo at 4 mg/kg in the series on Canis familiaris [1] was determined as 36%. For the same compound, in the series on Canis familiaris [2], the inhibition in vivo at 8 mg/kg came out at 81%. Moreover, the Activity entry in the series on Canis familiaris [4], with Canis familiaris [5] and in the series with Canis familiaris [6] was “Toxic” in each case.
Consider `Cl.N=C(CS)NCCCCC12CC3CC(CC(C3)C1)C2`, for which the inhibition in vivo at 4 mg/kg in the series on Canis familiaris [1] worked out at 0%. The compound also came in with an inhibition in vivo at 8 mg/kg in the series with Canis familiaris [2] of 67%. The Activity result in the series with Canis familiaris [4], in the series with Canis familiaris [5] and with Canis familiaris [6] was “Toxic” in each case.
In the series on Canis familiaris [7], `CCNC(=N)CS.Cl` displayed an inhibition in vivo at 2 mg/kg of 27%. The same compound yielded an inhibition in vivo at 4 mg/kg with Canis familiaris [1] of 90%. The Activity entry in the series with Canis familiaris [4], in the series on Canis familiaris [5] and in the series on Canis familiaris [6] was “Toxic” each time.
The compound `CC(C)(C)CNC(=N)CS.Cl` returned an inhibition in vivo at 4 mg/kg in the series on Canis familiaris [1] of 25%. In the series with Canis familiaris [2], this compound registered an inhibition in vivo at 8 mg/kg of 95%. The Activity entry with Canis familiaris [4], in the series with Canis familiaris [5] and in the series with Canis familiaris [6] was “Toxic” each time.
`Cl.N=C(CS)NCC12CCC(CC1)C2` registered an inhibition in vivo at 4 mg/kg with Canis familiaris [1] of 0%. At 8 mg/kg the inhibition in vivo in the series on Canis familiaris [2] was 91%. Besides, the Activity entry in the series with Canis familiaris [4], with Canis familiaris [5] and with Canis familiaris [6] was “Toxic” throughout.
In the series on Canis familiaris [1], `Cl.N=C(CS)NCC12CCC(CC1)CC2` gave an inhibition in vivo at 4 mg/kg of 48%. For the same compound, in the series with Canis familiaris [2], the inhibition in vivo at 8 mg/kg was 87%. For the same compound, the Activity entry in the series with Canis familiaris [4], in the series on Canis familiaris [5] and with Canis familiaris [6] was “Toxic” in each case.
In the series on Canis familiaris [1], `Cl.N=C(CS)NCC12CCCC(CC1)C2` (centres undefined) showed an inhibition in vivo at 4 mg/kg of 0%. The same compound came in with an inhibition in vivo at 8 mg/kg in the series with Canis familiaris [2] of 95%. The Activity result with Canis familiaris [4], with Canis familiaris [5] and in the series on Canis familiaris [6] was “Toxic” throughout.
`Cl.N=C(CS)NCc1ccccc1` registered an inhibition in vivo at 4 mg/kg in the series with Canis familiaris [1] of 29%. The same compound registered an inhibition in vivo at 8 mg/kg in the series on Canis familiaris [2] of 83%. The Activity entry with Canis familiaris [4], in the series with Canis familiaris [5] and in the series with Canis familiaris [6] was “Toxic” each time.
In the series with Canis familiaris [1], `Cl.N=C(CS)NC1CCCC1` registered an inhibition in vivo at 4 mg/kg of 63%. For the same compound, in the series on Canis familiaris [2], 8 mg/kg produced 100% inhibition in vivo. In addition, the Activity result in the series with Canis familiaris [4], in the series on Canis familiaris [5] and in the series on Canis familiaris [6] was “Toxic” each time.
As to `Cl.N=C(CS)NC1CCCCC1`, 4 mg/kg produced 37% inhibition in vivo with Canis familiaris [1]. In the series on Canis familiaris [2], this compound had an inhibition in vivo at 8 mg/kg of 79%. The Activity entry in the series on Canis familiaris [4], in the series on Canis familiaris [5] and with Canis familiaris [6] was “Toxic” in each case.
In turn, `Cl.N=C(CS)Nc1cccc(Cl)c1` registered an inhibition in vivo at 16 mg/kg in the series on Canis familiaris [3] of 16%. In the series with Canis familiaris [8], this compound registered an inhibition in vivo at 32 mg/kg of 61%. Besides, the Activity entry in the series on Canis familiaris [4], with Canis familiaris [5] and with Canis familiaris [6] was “Toxic” each time.
`CN(C)C(=N)CS.Cl` had an inhibition in vivo at 4 mg/kg in the series with Canis familiaris [1] of 0%. Further, testing at 8 mg/kg in the series with Canis familiaris [2] gave an inhibition in vivo of 62%. In addition, the Activity result with Canis familiaris [4], with Canis familiaris [5] and in the series with Canis familiaris [6] was “Toxic” each time.
Take `Cl.SCC1=NCCN1`: testing at 2 mg/kg in the series on Canis familiaris [7] gave an inhibition in vivo of 100%. In addition, the Activity result with Canis familiaris [4], in the series on Canis familiaris [5] and with Canis familiaris [6] was “Toxic” in each case.
In turn, `Cl.N=C(CSSCC(=N)NCc1ccccc1)NCc1ccccc1` displayed an inhibition in vivo at 4 mg/kg in the series on Canis familiaris [1] of 84%. Besides, the Activity result in the series on Canis familiaris [4], in the series with Canis familiaris [5] and in the series with Canis familiaris [6] was “Toxic” in each case.
